SMILES strings stand for the structures.

The target in assay [1] is recombinant HDAC4 (Homo sapiens, UniProt P56524). Nature of the assay: Recombinant HDAC activity assay. In kind it is biochemical. The conditions noted are these: 2 h, read-out: % HDAC activity, Class IIa HDACs, 4.
In assay [2] the test system is H9c2 cells. The assay can be described thus: Acetyl-H3K9/14 immunoblot of whole cell extract. In kind it is cell-based, rat. The conditions noted are these: H9c2 myocytes, 50 µM, 2 hours. The gist of the method:
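H9c2 cells were grown in DMEM with 10% FBS and treated at 90% confluence for 2 h with test compound or DMSO, with TSA as positive control. Washed in ice-cold PBS, lysed in PBS pH 7.4 with 0.5% Triton X-100 and 300 mM NaCl plus inhibitors, sonicated and clarified. SDS-PAGE, nitrocellulose, acetyl-H3K9/14 and total H3 antibodies, chemiluminescence; densitometry; ANOVA with Tukey.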
(In western blotting, separated proteins are transferred to a membrane and probed.)

Assay [3] addresses recombinant HDAC5 (Homo sapiens, UniProt Q9UQL6). The assay can be described thus: Recombinant HDAC activity assay. The class given is biochemical. As to conditions: 2 h, read-out: % HDAC activity, Class IIa HDACs, 5.
Assay [4] concerns the target T1, recombinant HDAC7 (Homo sapiens, UniProt Q8WUI4).
T1 sequence (Q8WUI4 1-952): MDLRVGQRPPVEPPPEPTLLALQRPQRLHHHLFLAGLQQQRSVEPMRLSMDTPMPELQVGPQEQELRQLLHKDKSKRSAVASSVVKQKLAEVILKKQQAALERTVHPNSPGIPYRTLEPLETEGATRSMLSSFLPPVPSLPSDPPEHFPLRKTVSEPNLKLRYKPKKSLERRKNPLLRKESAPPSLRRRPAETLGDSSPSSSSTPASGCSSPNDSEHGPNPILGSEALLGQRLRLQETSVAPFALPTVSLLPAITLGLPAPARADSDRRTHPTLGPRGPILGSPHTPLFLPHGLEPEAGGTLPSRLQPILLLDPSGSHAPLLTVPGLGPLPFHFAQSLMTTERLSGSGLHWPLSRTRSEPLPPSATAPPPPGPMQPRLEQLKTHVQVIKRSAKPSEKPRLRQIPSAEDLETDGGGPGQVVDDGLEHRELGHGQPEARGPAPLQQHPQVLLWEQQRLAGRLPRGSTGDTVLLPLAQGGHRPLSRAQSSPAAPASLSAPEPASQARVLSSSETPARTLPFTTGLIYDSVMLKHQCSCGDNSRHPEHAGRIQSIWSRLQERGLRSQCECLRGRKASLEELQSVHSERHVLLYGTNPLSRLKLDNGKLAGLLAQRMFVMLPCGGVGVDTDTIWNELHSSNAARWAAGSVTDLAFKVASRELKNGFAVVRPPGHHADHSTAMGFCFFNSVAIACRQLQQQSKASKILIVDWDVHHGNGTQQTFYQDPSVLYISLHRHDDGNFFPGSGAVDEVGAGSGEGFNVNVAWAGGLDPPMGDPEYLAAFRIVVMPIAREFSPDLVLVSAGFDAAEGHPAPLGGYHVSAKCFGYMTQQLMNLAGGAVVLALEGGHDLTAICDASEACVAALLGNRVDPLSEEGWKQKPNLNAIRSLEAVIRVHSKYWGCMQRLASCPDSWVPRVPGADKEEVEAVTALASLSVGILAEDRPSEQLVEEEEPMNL
Nature of the assay: Recombinant HDAC activity assay. The class given is biochemical. As to conditions: 2 h, read-out: % HDAC activity, Class IIa HDACs, 7.

Sequence of recombinant HDAC5 (Q9UQL6 whole entry): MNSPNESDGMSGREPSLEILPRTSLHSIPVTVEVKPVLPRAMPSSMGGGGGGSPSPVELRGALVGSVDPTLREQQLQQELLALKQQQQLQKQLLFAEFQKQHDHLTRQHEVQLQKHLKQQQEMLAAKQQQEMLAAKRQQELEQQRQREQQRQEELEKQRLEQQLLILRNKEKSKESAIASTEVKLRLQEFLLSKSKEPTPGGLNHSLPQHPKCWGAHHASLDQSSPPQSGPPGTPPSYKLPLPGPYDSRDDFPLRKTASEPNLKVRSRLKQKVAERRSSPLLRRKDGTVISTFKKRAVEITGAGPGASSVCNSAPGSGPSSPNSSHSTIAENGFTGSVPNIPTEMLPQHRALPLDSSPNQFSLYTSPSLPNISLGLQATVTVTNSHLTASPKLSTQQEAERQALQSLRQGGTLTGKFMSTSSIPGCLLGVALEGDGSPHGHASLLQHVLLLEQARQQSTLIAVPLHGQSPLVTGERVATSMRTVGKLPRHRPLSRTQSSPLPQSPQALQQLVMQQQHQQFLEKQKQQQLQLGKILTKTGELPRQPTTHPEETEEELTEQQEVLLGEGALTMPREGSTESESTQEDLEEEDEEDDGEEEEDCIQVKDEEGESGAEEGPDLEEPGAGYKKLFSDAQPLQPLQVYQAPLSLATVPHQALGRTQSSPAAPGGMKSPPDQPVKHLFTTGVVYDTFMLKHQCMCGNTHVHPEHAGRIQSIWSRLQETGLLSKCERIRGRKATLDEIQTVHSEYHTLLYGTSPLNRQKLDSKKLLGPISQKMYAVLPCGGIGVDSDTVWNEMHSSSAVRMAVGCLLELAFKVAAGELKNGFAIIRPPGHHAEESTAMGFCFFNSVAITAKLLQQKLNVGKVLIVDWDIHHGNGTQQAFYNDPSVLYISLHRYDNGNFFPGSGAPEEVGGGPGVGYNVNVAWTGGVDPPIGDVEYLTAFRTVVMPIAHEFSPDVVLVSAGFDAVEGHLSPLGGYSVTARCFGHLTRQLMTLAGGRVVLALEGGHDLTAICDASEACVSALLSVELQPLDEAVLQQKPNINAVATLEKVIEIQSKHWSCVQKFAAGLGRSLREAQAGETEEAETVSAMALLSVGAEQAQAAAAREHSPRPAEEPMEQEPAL
Sequence of recombinant HDAC4 (P56524 whole entry): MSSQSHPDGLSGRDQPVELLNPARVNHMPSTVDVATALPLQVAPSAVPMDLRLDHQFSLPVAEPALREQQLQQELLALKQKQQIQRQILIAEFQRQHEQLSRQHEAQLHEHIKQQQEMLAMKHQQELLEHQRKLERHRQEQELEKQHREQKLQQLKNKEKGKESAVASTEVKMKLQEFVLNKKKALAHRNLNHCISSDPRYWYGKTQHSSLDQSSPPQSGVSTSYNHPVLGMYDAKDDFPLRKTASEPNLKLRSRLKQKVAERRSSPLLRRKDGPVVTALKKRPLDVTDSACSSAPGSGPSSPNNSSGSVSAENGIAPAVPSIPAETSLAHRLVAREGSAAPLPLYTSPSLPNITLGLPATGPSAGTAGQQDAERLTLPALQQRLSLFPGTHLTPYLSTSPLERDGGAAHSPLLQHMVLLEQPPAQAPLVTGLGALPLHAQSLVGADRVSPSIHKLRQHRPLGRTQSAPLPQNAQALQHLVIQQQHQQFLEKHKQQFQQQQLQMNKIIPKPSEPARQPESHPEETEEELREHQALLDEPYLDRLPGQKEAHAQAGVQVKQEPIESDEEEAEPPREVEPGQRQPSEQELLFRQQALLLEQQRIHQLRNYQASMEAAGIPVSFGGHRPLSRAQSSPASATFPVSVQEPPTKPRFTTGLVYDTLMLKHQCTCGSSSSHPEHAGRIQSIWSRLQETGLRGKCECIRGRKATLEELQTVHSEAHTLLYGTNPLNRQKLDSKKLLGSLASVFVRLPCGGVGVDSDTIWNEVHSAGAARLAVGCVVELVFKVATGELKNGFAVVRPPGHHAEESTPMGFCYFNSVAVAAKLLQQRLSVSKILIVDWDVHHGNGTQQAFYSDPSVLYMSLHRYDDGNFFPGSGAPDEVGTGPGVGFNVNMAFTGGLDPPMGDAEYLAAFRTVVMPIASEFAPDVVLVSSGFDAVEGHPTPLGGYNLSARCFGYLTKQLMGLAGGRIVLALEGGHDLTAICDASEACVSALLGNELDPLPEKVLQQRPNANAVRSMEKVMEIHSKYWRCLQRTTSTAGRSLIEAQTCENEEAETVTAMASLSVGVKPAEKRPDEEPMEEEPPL

Regarding `Cc1cc(O)c2c(c1)C(=O)c1cc(O)cc(O)c1C2=O` [Emodin], the remaining activity at 50 µM in assay [1] worked out at 92.8%; in assay [3], 31.4%; in assay [4], 53.1%. Also, in assay [2], the “acetylation of histone 3 on lysine 9/14 (Ac-H3 K9/14) via immunoblot” value is reported as “increased”.

The values are drawn from article PMC5508980 (Molecular nutrition & food research, 2017).
